Results from paper PMC5809185 (Parasitology international, 2018).
pIC50: −log10 of the molar value. Where two headings read alike, the source gives them in different places.

Key:
[1] = system: murine-derived macrophage (NR-9456); assay: Cell toxicity assay; assay type: cell-based; conditions: read-out: NR-9456 IC50, 24 h
Procedure, shortened: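 Bone marrow-derived murine macrophages kept in D10 (DMEM, 10% heat-inactivated bovine serum, 2 mM L-glutamine, penicillin/streptomycin, 20% Medium 199, gentamicin) at 37°C, 5% CO2. Grown to confluence in 96-well plates, then exposed to test compound at 0 to 100 μM for 24 h. Alamar blue added for 4 h, and fluorescence read for IC50.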

[2] = system: five mammalian cell lines (HFF, HEK293, HC04, RAJI, NR-9456); assay: Cytotoxicity across five mammalian cell lines / in vitro therapeutic index; assay type: cell-based; conditions: at the concentrations tested
[3] = system: Salmonella typhimurium (TA100 strain); assay: Bacterial reverse mutation; assay type: cell-based; conditions: for Ames Assay (TA100): 3x the averaged T. gondii IC50, 48 replicates, point mutagenicity
[4] = system: T. gondii RH-dTom tachyzoites in pretreated HFF cells; assay: Host cell pre-treatment assay; assay type: cell-based, Toxoplasma gondii; conditions: HFF cells exposed to 10 μM for 24 h, washed, then infected with RH-dTom
Procedure, shortened: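 HFF seeded at 20,000 cells/well in D10 and grown to confluence. Treated with 10 μM test compound for 24 h, then washed three times with D10 media. Infected with 2,000 RH-dTom (red fluorescent dTomato) tachyzoites. Parasite growth read by fluorescence at day 5 (methods) or day 4 (figure legend) post-infection. Run in triplicate.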

[5] = molecular target: human albumin column (Homo sapiens, UniProt P02768); assay: Chromatography-based protein binding; assay type: in vitro ADME; conditions: plasma protein binding estimated using a chromatographic method
Sequence of human albumin column (P02768 25-609): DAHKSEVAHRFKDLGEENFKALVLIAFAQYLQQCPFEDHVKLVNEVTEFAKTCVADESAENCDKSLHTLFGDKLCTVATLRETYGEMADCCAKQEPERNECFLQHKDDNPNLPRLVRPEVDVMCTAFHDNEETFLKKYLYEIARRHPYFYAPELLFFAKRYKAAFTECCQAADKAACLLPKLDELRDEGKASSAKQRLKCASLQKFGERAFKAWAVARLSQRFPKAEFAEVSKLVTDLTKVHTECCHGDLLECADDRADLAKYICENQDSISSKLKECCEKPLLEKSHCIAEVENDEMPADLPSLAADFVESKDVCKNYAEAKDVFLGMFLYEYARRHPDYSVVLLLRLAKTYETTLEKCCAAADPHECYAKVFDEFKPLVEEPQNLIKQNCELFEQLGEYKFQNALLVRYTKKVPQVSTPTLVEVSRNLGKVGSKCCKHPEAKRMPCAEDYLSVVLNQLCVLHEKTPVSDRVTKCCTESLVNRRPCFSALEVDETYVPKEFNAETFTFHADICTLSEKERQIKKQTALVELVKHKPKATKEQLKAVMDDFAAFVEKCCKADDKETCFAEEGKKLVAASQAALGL

[6] = Partition coefficient by gradient HPLC; assay type: physicochemical
[7] = Kinetic aqueous solubility by nephelometry; assay type: physicochemical; conditions: pH 6.5 phosphate buffer; 30 min at room temperature; 1% DMSO
[8] = Metabolic stability in human liver microsomes; assay type: in vitro ADME; conditions: for CLint, in vitro / T1/2: 1 μM, 0.4 mg/mL protein
[9] = Metabolic stability in mouse liver microsomes; assay type: in vitro ADME; conditions: for CLint, in vitro / T1/2: 1 μM, 0.4 mg/mL protein
[10] = system: T. gondii RH-dTom tachyzoites; assay: In vivo T. gondii survival study; set-up: species or system Swiss Webster CFW mice; conditions: lethal dose of T. gondii strain RH tachyzoites
[11] = system: Human foreskin fibroblast (HFF); conditions: read-out: HFF IC50; cytotoxicity; ref Guigemende 2010; cited from earlier work
[12] = system: kidney (HEK293); conditions: read-out: HEK293 IC50; cytotoxicity; ref Guigemende 2010; cited from earlier work
[13] = system: hepatocytes (HC04); conditions: read-out: HC04 IC50; cytotoxicity; ref Guigemende 2010; cited from earlier work
[14] = system: B lymphocyte (RAJI); conditions: read-out: RAJI IC50; cytotoxicity; ref Guigemende 2010; cited from earlier work
[15] = system: T. gondii; assay: T. gondii inhibition in vitro; assay type: cell-based, Toxoplasma gondii
Procedure, shortened: (§1)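 Confluent HFF (20,000 cells/well, D10, 37°C, 5% CO2) infected with 2,000 dTomato-expressing tachyzoites (type I RH or type II PRU). Invasion allowed for 12 h, then media replaced. Test compound added at 0 to 100 μM in duplicate. Parasite fluorescence read at day 5 post-infection for IC50.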

[16] = system: T. gondii PRU-dTom; assay: T. gondii PRU-dTom; assay type: cell-based; conditions: Toxoplasma gondii, 120 h, read-out: T. gondii PRU-dTom IC50
Procedure, shortened: as §1

[17] = cytotoxicity, 0 to 100 μM, Alamar blue

| SMILES | pIC50 [1, 17] | Cell lines whose growth was inhibited [2] | Ames Assay (TA100) [3] | Decrease of T. gondii growth after host cell pre-treatment [4] | cPPB (% bound) [5] [% bound] | gLogD (pH 7.4) [6] | Sol6.5 kinetic solubility [7] [µg/mL] | Predicted EH (hepatic extraction ratio) [8] | CLint, in vitro [8] [μL/min/mg protein] | T1/2 [8] [min] | CLint, in vitro [9] [μL/min/mg protein] | T1/2 [9] [min] | pIC50 [11] | pIC50 [12] | pIC50 [13] | pIC50 [14] | other results |
| --- | --- | --- | --- | --- | --- | --- | --- | --- | --- | --- | --- | --- | --- | --- | --- | --- | --- |
| CCOc1ccc(/C=C/c2nc(=O)c3ccccc3o2)cc1 [KG3] | < 4.00 | did not inhibit the growth of any of the five cell lines | Negative | 21% | 99 | 2.8 | 1.2 to 2.2 | 0.88 | 129 | 9 | >886 | <2 | < 4.40 | < 4.40 | < 4.40 | < 4.40 | Mice spared (survival) ([10]; 20 mg/kg IP twice daily): 33% |
| NNC(=O)c1ccncc1 [isoniazid] | – | – | – | – | – | – | – | – | – | – | – | – | – | – | – | – | Efficacy against Toxoplasma gondii in vitro ([15]; data not shown): no efficacy |
| CC(C)(C)c1cc(/N=N/C(=O)c2ccncc2)cc(C(C)(C)C)c1O [KG8] | < 4.00 | 2/5 | Negative | no effect | >99.5 | 3.9 | 3.1 to 6.3 | 0.6 | 37 | 47 | 180 | 10 | < 4.55 | 6.01 | < 4.55 | 6.17 | – |
| CCc1nc(N)nc(N)c1-c1ccc(Cl)cc1 [Pyrimethamine, reference compound] | – | – | – | – | – | – | – | – | – | – | – | – | < 4.00 | < 4.00 | < 4.00 | < 4.00 | pIC50 [16]: 6.10; pIC50 ([1]; Mus musculus, Macrophage): < 4.00; Mice spared (survival) ([10]; 21 mg/kg): 100%; pIC50 ([15]; Toxoplasma gondii, read-out: T. gondii IC50 in vitro): 5.82 to 6.60 |
| CC(C)(C)c1cc(C2C(C#N)=C(N)OC3=C2C(=O)CCC3)cc(C(C)(C)C)c1O (stereo not drawn) [KG7] | < 4.00 | 2/5 | Negative | no effect | 93 | 3.9 | 3.1 to 6.3 | 0.97 | 746 | 2 | >886 | <2 | < 4.44 | < 4.44 | 5.52 | 5.52 | Effect on S. typhimurium growth in Ames assay ([3]; TA100 strain): appeared to inhibit S. typhimurium growth; Predicted EH (hepatic extraction ratio) [9]: >0.94 |
